Results taken from publication PMC7368294 (Proceedings of the National Academy of Sciences of the …, 2020).
pEC50: −log10 of the molar value.

How the values were obtained:
Dα1/Dβ1 nAChR [1] = target: T1, Dα1/Dβ1 nAChR (Drosophila melanogaster, UniProt P04755+P09478); experiment: two-electrode voltage clamp of Xenopus oocytes, agonist concentration-response; assay type: cell-based
T1 sequence (P09478 22-567): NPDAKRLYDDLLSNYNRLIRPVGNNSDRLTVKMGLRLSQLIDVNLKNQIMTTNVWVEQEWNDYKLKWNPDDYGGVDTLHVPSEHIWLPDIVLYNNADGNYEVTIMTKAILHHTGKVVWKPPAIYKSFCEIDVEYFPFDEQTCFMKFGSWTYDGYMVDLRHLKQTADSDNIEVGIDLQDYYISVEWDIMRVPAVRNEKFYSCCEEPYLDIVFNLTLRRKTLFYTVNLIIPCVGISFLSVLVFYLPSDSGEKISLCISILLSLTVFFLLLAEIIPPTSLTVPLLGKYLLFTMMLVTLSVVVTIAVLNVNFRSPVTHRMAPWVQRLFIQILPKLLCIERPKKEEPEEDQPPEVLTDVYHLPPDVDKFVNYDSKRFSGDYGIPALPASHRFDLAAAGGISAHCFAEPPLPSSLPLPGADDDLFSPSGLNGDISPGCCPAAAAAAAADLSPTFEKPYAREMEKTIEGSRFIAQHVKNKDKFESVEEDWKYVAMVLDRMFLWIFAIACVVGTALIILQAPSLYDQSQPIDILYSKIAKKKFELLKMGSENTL
T1 sequence (P04755 25-521): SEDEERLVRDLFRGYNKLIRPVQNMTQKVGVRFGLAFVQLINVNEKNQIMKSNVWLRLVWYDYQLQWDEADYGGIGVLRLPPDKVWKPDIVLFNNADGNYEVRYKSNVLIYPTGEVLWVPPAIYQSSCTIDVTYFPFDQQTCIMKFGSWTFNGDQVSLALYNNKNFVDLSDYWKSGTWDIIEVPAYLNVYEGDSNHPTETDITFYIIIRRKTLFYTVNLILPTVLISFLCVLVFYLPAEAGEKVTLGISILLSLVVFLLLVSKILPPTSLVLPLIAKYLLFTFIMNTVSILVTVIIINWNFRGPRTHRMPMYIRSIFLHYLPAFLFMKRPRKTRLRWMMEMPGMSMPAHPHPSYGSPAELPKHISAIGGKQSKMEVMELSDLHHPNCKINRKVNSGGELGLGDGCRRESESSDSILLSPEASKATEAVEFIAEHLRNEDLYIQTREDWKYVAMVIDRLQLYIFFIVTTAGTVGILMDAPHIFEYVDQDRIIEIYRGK
Method in brief: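 Oocytes were collagenase-defolliculated, injected with subunit and cofactor cRNAs (100 ng⋅μL−1 each) and kept 3–7 d at 16 °C. Cells were clamped at −100 mV and perfused with saline containing 0.5 μM atropine. Agonists were applied 5 s at 3-min intervals after stable 100 μM ACh responses. Peak currents were normalized to 100 μM ACh and Hill-fitted. n = 5, ≥2 frogs; DMSO <0.1%.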

Dα1/Dβ1/Dβ2 nAChR [2] = target: T2, Dα1/Dβ1/Dβ2 nAChR (Drosophila melanogaster, UniProt P04755+P09478+P25162); experiment: two-electrode voltage clamp of Xenopus oocytes, agonist concentration-response; assay type: cell-based
T2 sequence (P09478 22-567): T1 sequence (P09478 22-567)
T2 sequence (P04755 25-521): T1 sequence (P04755 25-521)
T2 sequence (P25162 19-519): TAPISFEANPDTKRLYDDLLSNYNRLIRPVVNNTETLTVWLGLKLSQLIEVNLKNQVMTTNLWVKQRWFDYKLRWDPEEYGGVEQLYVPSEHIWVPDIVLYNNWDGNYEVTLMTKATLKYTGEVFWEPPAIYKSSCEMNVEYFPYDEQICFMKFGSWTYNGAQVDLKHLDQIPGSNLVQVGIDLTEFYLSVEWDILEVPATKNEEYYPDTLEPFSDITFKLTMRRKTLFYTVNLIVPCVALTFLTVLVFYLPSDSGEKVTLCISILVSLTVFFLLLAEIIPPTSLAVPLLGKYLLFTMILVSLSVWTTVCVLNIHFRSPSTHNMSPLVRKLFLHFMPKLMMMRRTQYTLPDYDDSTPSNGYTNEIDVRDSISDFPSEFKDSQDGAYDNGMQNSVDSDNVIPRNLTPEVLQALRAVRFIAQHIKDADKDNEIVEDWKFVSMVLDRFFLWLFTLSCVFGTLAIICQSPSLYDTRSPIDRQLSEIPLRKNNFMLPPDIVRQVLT

Dα1/Dα2/Dβ1 nAChR [3] = target: T3, Dα1/Dα2/Dβ1 nAChR (Drosophila melanogaster, UniProt P04755+P09478+P17644); experiment: as above; assay type: cell-based
T3 sequence (P09478 22-567): T1 sequence (P09478 22-567)
T3 sequence (P17644 22-576): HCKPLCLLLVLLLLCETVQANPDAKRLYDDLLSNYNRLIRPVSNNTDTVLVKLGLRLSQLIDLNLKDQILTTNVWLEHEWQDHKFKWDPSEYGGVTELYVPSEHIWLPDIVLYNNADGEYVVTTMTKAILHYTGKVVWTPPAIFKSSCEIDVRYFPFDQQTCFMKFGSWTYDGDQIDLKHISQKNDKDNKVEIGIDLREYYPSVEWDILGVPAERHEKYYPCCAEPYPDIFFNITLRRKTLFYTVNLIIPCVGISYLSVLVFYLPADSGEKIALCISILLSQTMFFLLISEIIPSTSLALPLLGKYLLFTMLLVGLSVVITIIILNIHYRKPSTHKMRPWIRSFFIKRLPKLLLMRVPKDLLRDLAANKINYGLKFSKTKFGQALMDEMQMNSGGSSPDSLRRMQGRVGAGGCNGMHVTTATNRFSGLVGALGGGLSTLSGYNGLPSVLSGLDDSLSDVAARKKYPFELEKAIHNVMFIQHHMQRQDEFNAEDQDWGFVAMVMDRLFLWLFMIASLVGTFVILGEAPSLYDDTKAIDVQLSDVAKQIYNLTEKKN
T3 sequence (P04755 25-521): T1 sequence (P04755 25-521)

Dα1/Dα2/Dβ1/Dβ2 nAChR = Dα1/Dα2/Dβ1/Dβ2 nAChR (Drosophila melanogaster, UniProt P04755+P09478+P17644+P25162); experiment: cell-based; parameters: species or system Xenopus laevis oocytes
Dα1/Dα2/Dβ1 nAChR [4] = target: T3, Dα1/Dα2/Dβ1 nAChR; experiment: cell-based; parameters: species or system Xenopus laevis oocytes
Dα1/Dβ1/Dβ2 nAChR [5] = target: T2, Dα1/Dβ1/Dβ2 nAChR; experiment: cell-based; parameters: species or system Xenopus laevis oocytes
Dα1/Dβ1 nAChR [6] = target: T1, Dα1/Dβ1 nAChR; experiment: cell-based; parameters: species or system Xenopus laevis oocytes

SMILES | pEC50 (Dα1/Dβ1 nAChR [1]) | pEC50 (Dα1/Dβ1/Dβ2 nAChR [2]) | pEC50 (Dα1/Dα2/Dβ1 nAChR [3]) | pEC50 (Dα1/Dα2/Dβ1/Dβ2 nAChR) | pEC50 (Dα1/Dα2/Dβ1 nAChR [4]) | pEC50 (Dα1/Dβ1/Dβ2 nAChR [5]) | pEC50 (Dα1/Dβ1 nAChR [6])
N#C/N=C1\SCCN1Cc1ccc(Cl)nc1 [thiacloprid] | 7.64 | 7.73 | 6.63 |  |  |  | 
CN/C(=N\[N+](=O)[O-])NCc1cnc(Cl)s1 [clothianidin] | 7.21 |  |  | 6.51 | 5.53 | 6.66 | 
O=[N+]([O-])NC1=NCCN1Cc1ccc(Cl)nc1 [imidacloprid] |  | 6.97 | 6.39 |  |  |  | 6.76
